# A selection: hits, their analogues and other compounds. The true share with any hit is near 2.2%.
# AI-2 QS mod – Vibrio harveyi AI-2 quorum sensing modulators, primary screen, JMH597 strain, luminescence/OD600 ratio | actives 0.4% (n = 300,000) | activity change, % at 7.5 µM | Vibrio harveyi JMH597 AI-2 luminescence/OD600 ratio, 9 h; active compounds read low; strain lacks LuxN and CqsS sensors; 0 = neutral-control median; in the data active = activity change below about -75%, passing the limit was not always enough; inconclusive = no clear call, values can overlap the other calls;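 also: luminescence divided by OD600 gain over 9 h not by final OD600 alone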
# HDAC3 inhib – HDAC3 deacetylase inhibitors, primary screen, biochemical, fluorescence, cell-free homogeneous. recombinant HDAC3, fluorogenic peptide/trypsin coupled. actives 0.15% (n = 320,000). AID 2718, 2010. inhibition, % at 8.3 µM. Histone deacetylase 3 (Homo sapiens), O15379; in the data active = inhibition above about 26%, passing the limit was not always enough; inconclusive = no clear call, values can overlap the other calls
# Target sequence (O15379 whole entry, looked up): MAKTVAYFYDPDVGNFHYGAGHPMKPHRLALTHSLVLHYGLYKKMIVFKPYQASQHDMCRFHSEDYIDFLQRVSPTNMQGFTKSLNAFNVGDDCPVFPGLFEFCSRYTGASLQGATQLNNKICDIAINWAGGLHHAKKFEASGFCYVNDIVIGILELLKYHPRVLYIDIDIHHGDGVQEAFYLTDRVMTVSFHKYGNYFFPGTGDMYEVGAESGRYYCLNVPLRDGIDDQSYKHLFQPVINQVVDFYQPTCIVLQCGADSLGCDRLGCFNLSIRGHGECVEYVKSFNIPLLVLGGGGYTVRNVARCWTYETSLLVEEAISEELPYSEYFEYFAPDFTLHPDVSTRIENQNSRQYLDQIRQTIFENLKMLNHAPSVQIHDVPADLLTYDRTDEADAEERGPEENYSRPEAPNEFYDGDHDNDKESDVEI
# Efflux pump inh – inhibitors of Candida efflux pumps in yeast, primary screen, S. cerevisiae, Nile Red, multiplex | S. cerevisiae Candida pump triplex | inhibition, % at 10 µM | actives 0.44% (n = 330,000) | AID 485275, 2010;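 active = plate passing quality check with inhibition over a set limit, or well fluorescence over plate mean plus 4 SD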;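 also: Nile Red retained in pooled yeast measured as flow cytometry median fluorescence; 0% = buffer negative control and 100% = Enniatin B positive control; higher means more Nile Red kept so more efflux inhibition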
# T cruzi repl – inhibitors of intracellular T. cruzi growth, primary screen, luminescence, NIH3T3 host cells | T. cruzi beta-gal in NIH3T3, 90 h | AID 1885, 2009 | actives 1.4% (n = 300,000) | inhibition, % (concentration not given with the values);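 active = mean inhibition across valid replicates above about 55%, limit read from the data; inconclusive = mean below that limit but half or more replicates reach it; inactive = mean below it, under half of replicates reach it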;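 also: signal also drops with host cell toxicity which is not excluded here; 0% = plate median of DMSO wells and 100% = zero luminescence signal; higher percent means less beta-gal luminescence so fewer parasites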
#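 Assay system: NIH/3T3 fibroblasts plus reporter T. cruzi. Amount: NIH/3T3 cells, 5,000 per well. Buffer or medium: DMEM, 2% fetal bovine serum. Doses: compound pinned at 50 nL/well, DMSO. Schedule: ≥90 h infection period, 3 h prior cell attachment. Signal: luminescent β-galactosidase signal after 60 min lysis. Read-out: parasite load inhibition, %.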
# PolyA inh – polyadenylation inhibitors in yeast reporter cells, primary screen, luminescence, S. cerevisiae; S. cerevisiae SKY197-pL101 polyadenylation reporter, beta-gal luminescence; efflux-impaired pdr1/pdr3 knockout yeast; score 100 = 6 SD above DMSO; activity score, % at 12 µM; actives 0.02% (n = 300,000); AID 1875, 2009;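 active = lowest replicate activity score at least 50, where 100 means six control SD above control mean; inconclusive = lowest score under 50 but half or more replicates reach 50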;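 also: yeast exposed to compound for 9 h at 30 °C; higher score means more reporter readthrough which indicates perturbed polyadenylation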
# Starred values were filed as active, the others as inactive; ? = inconclusive; · = no result given; ! = repeats disagree.
SMILES,AI-2 QS mod,HDAC3 inhib,Efflux pump inh,T cruzi repl,PolyA inh
CSc1ncccc1C(=O)OCC(=O)c1ccc(S(=O)(=O)N2CCCCC2)cc1,22,0,0,7,-1
CC(=O)Nc1ccc(N=NN2CCOCC2)cc1,-88*,15,1,13,0
CC1(C)Cc2c(sc(NC(=O)COc3ccc(Cl)cc3)c2C#N)C(C)(C)N1,7,-1,1.6*,7,10
COc1ccc(CC(=O)Nc2ccc(F)c(F)c2F)cc1S(=O)(=O)N1CCOCC1,·,-1,0,·,·
CCN(CC)S(=O)(=O)c1ccc(N2CCCC2)c(C(=O)OCC(=O)Nc2cc(C)on2)c1,8,3,0,16,6
CCOc1ccc(OCC)c(NC(=O)CN2CCN(c3ccc(C)cc3C)CC2)c1,10,-2,0,65*,4
c1ccc(-c2cc(N3CCOCC3)nc(-c3ccccc3)n2)cc1,17,-6,0,10,-6
CCCC(=O)NC(c1cccs1)c1cc(Cl)c2cccnc2c1O (stereo not drawn),-9,3,0,78*,·
C#CCOC(=O)c1ccccc1C(=O)OCC#C,16,-3,0,-10,4
O=C(NC(NC(=S)Nc1ccccc1)C(Cl)(Cl)Cl)c1cccc(Cl)c1 (stereo not drawn),23,2,0,65*,4
CN(C)CCn1c(=O)n(Cc2ccco2)c(=O)c2c3c(sc21)CCCCC3,0,6,0,55*,4
Cc1ccc(-n2nnnc2CNC(=O)c2ccc([N+](=O)[O-])o2)cc1C,15,4,0,57*,-8
CNc1ccc(Oc2nc([N+](=O)[O-])nn2C)cc1,34,3,0,69*,11
O=C(CSc1nnc(-c2ccc(F)cc2)c2ccccc12)Nc1ccccc1,20,6,1,28,-12
C[n+]1ccc(/C=C/c2ccc(Br)cc2)cc1,0,13,0,32,17
Cc1ccc2cc(CN(CCc3ccccc3)C(=S)NCCCN(C)C)c(=O)[nH]c2c1,10,9,0,31,-3
C=CCc1cccc(/C=N/NC(=O)C(C)Nc2cccc(C)c2)c1O (stereo not drawn),3,17,0,81*,0
Cc1c(-c2cccc(Cl)c2)nc2ccccc2c1C(=O)OCC(=O)Nc1ccc2c(c1)OCO2,15,3,0,55*,-5
Cc1ccc(S(=O)(=O)NCC(c2cccnc2)N2CCN(Cc3ccccc3)CC2)cc1 (stereo not drawn),6,-4,0,57*,-13
Cc1cc(Nc2ccccc2)c2c([N+](=O)[O-])ccc(C)c2n1,12,10,0,61*,-32
Cc1ccc(C)c(OCCCCn2ccnc2)c1,14,-5,0,71*,-1
COC(=O)C1=C(CCc2ccccc2)NC(=O)NC1c1ccc(Br)cc1 (stereo not drawn),22,11,0,3,-10
C[C@H](CO)N1C[C@H](C)[C@@H](CN(C)Cc2ccncc2)Oc2ccc(NC(=O)CCCCCC(=O)Nc3ccccc3N)cc2C1=O,·,90*,0,·,·
C#CCOCCOCCOCCNc1nc(N2CCN(C(=O)[C@H](CCCCN)n3cc(C(N)CO)nn3)CC2)nc(N2CCN(C(=O)[C@H](CCC(=O)O)n3cc(C(N)[C@H](C)CC)nn3)CC2)n1 (stereo partly drawn),10,-9,0,-15,-6
FC(F)Sc1ccc(N=C2NN=C(c3ccc4c(c3)OCCO4)CS2)cc1,6,?,0,69*,8
CC(=O)c1ccc(N2CCN(c3ccc(S(=O)(=O)NCCN(C)C)cc3[N+](=O)[O-])CC2)cc1,7,8,0,59*,-4
N=c1c(S(=O)(=O)c2ccc(Br)cc2)cc2c(=O)n3ccccc3nc2n1C1CCCCC1,11,5,0,29,15
COc1ccc(CCNC(=S)N2CCC(Cc3ccccc3)CC2)cc1OC,29,-11,0,23,-23
O=C(CSc1nnc(-c2ccc(F)cc2)c2ccccc12)Nc1cccc(Cl)c1,11,6,0,60*,13
CN(CCc1ccccn1)Cc1ccc(Cl)cc1,12,1,0,56*,12

# Screening data as filed in PubChem BioAssay.
